The text below walks through data of PMC4182178 (Oncogene, 2014).

Data set [1] deals with Stat3 phosphorylation. The experiment in a line: Phosphoflow assay, G-CSF stimulated Stat3 phosphorylation in Kasumi-1 cells. The class given is cell-based. The settings on record: read-out: IC50 G-CSF stimulated Stat3 phosphorylation, Mean ± SEM, n ≥ 2, G-CSF 10 ng/ml 15′.
For data set [2], the system named is Stat3 phosphorylation. The experiment in a line: Constitutive Stat3 phosphorylation in breast cancer cell lines. The data set is classed as cell-based, human. The settings on record: for IC50: read-out: IC50 Constitutive Stat3 phosphorylation, Mean ± SEM, n ≥ 2.
The next data set concerns MDA-MB-231 cells. The experiment in a line: Anchorage independent growth. The class given is cell-based, human.
The subject of another data set is MDA-MB-468 cells. The experiment in a line: Anchorage independent growth. The data set is classed as cell-based, human.
The next data set deals with Hs 578T cells. The experiment in a line: Anchorage independent growth. The data set is classed as cell-based, human. Particulars: read-out: IC50 Anchorage independent growth (MTT), Mean ± SEM, n ≥ 2. The essentials: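 Cells grown in triplicate in ultra-low-attachment 96-well plates in complete DMEM ± test compound (0/0.1/0.3/1/3/10/100 μM) for 48–72 hrs. Viable cells were quantitated by MTT. Relative % viability was calculated as treated ÷ untreated × 100 and plotted against log concentration. IC50 was derived from ≥2 replicate experiments.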

A further data set has as its system MCF 10A. The experiment in a line: Anchorage independent growth. The class given is cell-based.
In another data set the test system is MCF-12A. The data set can be described thus: Anchorage independent growth. The data set is classed as cell-based.
The next data set concerns MCF-7. The data set can be described thus: Anchorage independent growth. The class given is cell-based, human.
For the next data set, the system named is MDA-MB-453. The experiment in a line: Anchorage independent growth. The class given is cell-based.
The next data set relates to ZR-75-1. The experiment in a line: Anchorage independent growth. The class given is cell-based.
The next data set has as its system T-47D. The data set can be described thus: Anchorage independent growth. The class given is cell-based, human.
The test system of another data set is Sum159PT. The data set can be described thus: Anchorage independent growth. The class given is cell-based.
A further data set has as its system MC1. The data set can be described thus: Mammosphere assay, patient-derived xenograft cells. The data set is classed as cell-based, human. Particulars: read-out: IC50 Mammosphere assay, Mean ± SEM, n ≥ 2. The procedure, abridged:
(§1)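 Patient-derived breast tumors serially grown in SCID/Beige mouse fat pad were excised, minced, collagenase-digested, mesh-filtered and suspended as single cells in MEGM+. Cells were plated in serum-free, growth-factor-enriched medium in low-attachment plates ± test compound (0/0.1/0.3/1/3/10/100 μM), fed twice weekly, and counted by automated colony counter after 5–12 days. Percent of untreated colony number was fitted for IC50.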

A further data set concerns BCM-2665. The experiment in a line: Mammosphere assay, patient-derived xenograft cells. Particulars: read-out: IC50 Mammosphere assay, Mean ± SEM, n ≥ 2. The class given is cell-based, human. The essentials: as §1
The test system of the next data set is GFP+ SUM159PT cells. The class given is cell-based. Particulars: PL 3 and 10 μM. The essentials: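 SUM159PT cells carrying a lentiviral Stat3-GFP reporter (GFP driven by four M67 repeats) were grown as xenografts in pre-cleared mammary glands of SCID/Beige mice. Excised tumors were digested to single cells and FACS-sorted into GFP+ and GFP− populations. Mammosphere formation efficiency was then assayed in MEGM+ without or with test compound.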

The next data set has as its system MEF/GFP-Stat3α cells. The data set can be described thus: Anchorage-independent colony growth and MTT viability of MEF/GFP-Stat3α cells. The data set is classed as cell-based. The settings on record: 3μM of PL. The procedure, abridged: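 Stat3−/− MEFs stably expressing GFP-Stat3α were grown under anchorage-independent conditions with increasing doses of test compound, then photographed. Mean colony number from duplicate wells was taken as a percentage of DMSO-treated cells. Viability by MTT was also expressed relative to DMSO-treated cells. IC50 values were fitted against log concentration.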

Data set [3] concerns Stat3-regulated genes. The data set can be described thus: Quantitative RT-PCR of Stat3-regulated genes in MDA-MB-468 cells. The data set is classed as cell-based, human. The settings on record: 30 μM, 6–8 hr.
The subject of the next data set is cleaved caspase 3. The data set can be described thus: Cleaved caspase 3 in MDA-MB-468 cells. The class given is cell-based, human. Particulars: PL 30μM, 12 hrs. The essentials:
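MDA-MB-468 cells were exposed to 30 μM test compound and sampled over 15 min to 24 h. Cleaved caspase 3 and GAPDH were measured in whole protein by Luminex bead immunoassay. GAPDH-normalized active caspase 3 was expressed as a percentage of the pre-treatment value.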

The subject of data set [4] is MDA-MB-468 tumor xenografts. The experiment in a line: Human breast cancer cell line xenograft assay, tumor growth. The class given is in vivo, nude mice. The settings on record: 15 mg/Kg body weight/day IP, 21 days; p < 0.05.
Data set [5] relates to Stat3-regulated genes. The experiment in a line: mRNA of Stat3-regulated genes in MDA-MB 468 xenograft tumors. The class given is in vivo, nude mice. The settings on record: 15 mg/Kg; vs vehicle; p<0.05; listed as PL. The essentials: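 mRNA levels of Stat3-regulated genes were measured by Q-RT-PCR in excised tumors from nude mice bearing subcutaneous MDA-MB-468 xenografts. Mice had been treated i.p. with test compound 15 mg/Kg in DMSO or with vehicle, 5 days/week for 3 weeks. Values were normalized to β-actin and compared against vehicle-treated tumors.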

Another data set is described as follows: Toxicity in mice. The class given is in vivo. The settings on record: up to a dose of 30 mg/Kg/day for 14 days.
The target in data set [6] is glutathione S-transferase pi 1 (GSTP1). Particulars: read-out: IC50 for GSTP1 inhibition; cited from earlier work.
The target of a further data set is GFP-Stat3α (Homo sapiens, UniProt P40763). The data set is classed as cell-based.
Chain of GFP-Stat3α (P40763 whole entry): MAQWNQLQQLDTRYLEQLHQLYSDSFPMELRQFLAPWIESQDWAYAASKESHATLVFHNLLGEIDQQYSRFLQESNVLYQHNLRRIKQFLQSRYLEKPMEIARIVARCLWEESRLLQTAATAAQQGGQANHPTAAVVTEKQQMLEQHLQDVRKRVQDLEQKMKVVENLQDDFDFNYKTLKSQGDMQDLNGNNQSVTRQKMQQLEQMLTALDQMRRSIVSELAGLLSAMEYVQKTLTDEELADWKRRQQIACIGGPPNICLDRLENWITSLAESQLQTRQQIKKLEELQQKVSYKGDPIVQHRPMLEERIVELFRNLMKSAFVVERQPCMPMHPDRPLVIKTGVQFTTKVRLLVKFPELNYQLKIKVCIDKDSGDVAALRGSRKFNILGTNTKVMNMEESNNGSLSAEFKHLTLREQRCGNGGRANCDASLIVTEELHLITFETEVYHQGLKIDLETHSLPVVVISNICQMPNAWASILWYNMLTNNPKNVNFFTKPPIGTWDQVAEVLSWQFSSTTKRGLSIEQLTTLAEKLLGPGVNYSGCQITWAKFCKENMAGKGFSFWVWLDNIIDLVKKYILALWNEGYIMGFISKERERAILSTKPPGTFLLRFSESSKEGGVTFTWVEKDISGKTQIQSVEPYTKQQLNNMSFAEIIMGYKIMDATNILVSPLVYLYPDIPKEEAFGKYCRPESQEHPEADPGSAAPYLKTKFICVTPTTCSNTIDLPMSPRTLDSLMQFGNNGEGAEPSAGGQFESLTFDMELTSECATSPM
Setting [7] is: read-out: Anchorage independent Growth IC50, 80 hrs, no sensitivity taken as 100 μM.
Where [8] appears, read: read-out: Anchorage Independent Growth IC50, 16 hrs.
The mark [9] stands for this setting: read-out: Anchorage independent Growth IC50, 80 hrs.

Where two headings read alike, the source gives them in different places.

With `COc1cc(/C=C/C(=O)N2CCC=CC2=O)cc(OC)c1OC` [Piperlongumine, piperlongumine], the IC50 was 3.7 ± 1.7 µM with Stat3 phosphorylation [1]; 0.4 ± 0.5 µM with Stat3 phosphorylation [2] (MDA-MB 231); 2.8 ± 2.1 µM in the data set with Stat3 phosphorylation [2] (MDA-MB 468); 9.2 µM in the data set with MDA-MB-231 cells (read-out: Anchorage Independent Growth IC50, 16 hrs, MDA-MB-231); 0.3 µM in the data set with MDA-MB-231 cells (read-out: Anchorage independent Growth IC50, 80 hrs, MDA-MB-231); 1.2 ± 1.8 µM in the data set on MDA-MB-231 cells (read-out: IC50 Anchorage independent growth (MTT), MDA-MB 231, Mean ± SEM, n ≥ 2). Moreover, the IC50 in the data set with MDA-MB-468 cells (read-out: Anchorage Independent Growth IC50, 16 hrs, MDA-MB-468) is 2.8 µM; in the data set with MDA-MB-468 cells (read-out: Anchorage independent Growth IC50, 80 hrs, MDA-MB-468), 0.9 µM; in the data set with MDA-MB-468 cells (read-out: IC50 Anchorage independent growth (MTT), MDA-MB 468, Mean ± SEM, n ≥ 2), 4.6 ± 4.8 µM; in the data set with Hs 578T cells, 0.2 ± 0.1 µM; with MCF 10A (read-out: Anchorage Independent Growth IC50, 16 hrs, no sensitivity taken as 100 μM), over 100 µM; in the data set on MCF 10A (setting [7]) it was over 100 µM. Besides, the IC50 with MCF-12A (setting [8]) was 16.2 µM; in the data set on MCF-12A (setting [7]), over 100 µM; in the data set with MCF-7 (setting [8]), 7 µM; with MCF-7 (setting [9]) it was 3.6 µM; in the data set on MDA-MB-453 (setting [8]), 15.5 µM; with MDA-MB-453 (setting [9]) it was 1.7 µM. Also, the IC50 worked out at 80.6 µM in the data set with ZR-75-1 (setting [8]); 0.8 µM in the data set with ZR-75-1 (setting [9]); 42 µM in the data set on T-47D (setting [8]); 0.3 µM with T-47D (setting [9]); 12.9 µM with Sum159PT (setting [8]); 0.8 µM in the data set with Sum159PT (setting [9]). Moreover, the IC50 in the data set with MC1 was 4.2 ± 2.3 µM; in the data set with BCM-2665 it was 0.1 µM; in data set [6] it was about 100 µM. The “effect on levels of total Stat3 or pStat1, pStat5 and total Stat1” value in the data set with Stat3 phosphorylation [2] (MDA-MB-231 and MDA-MB-468 (pStat1, pStat5, total Stat1 in MDA-MB-468)) is “without substantially affecting”. For the same molecule, in the data set on Stat3 phosphorylation [2] (MDA-MB-468, PL 30 μM), the “reduction of pStat3 levels at 15 min” value was over 50%. Further, the “time of maximal reduction of pStat3” value in the data set with Stat3 phosphorylation [2] (MDA-MB-468, PL 30 μM) is at most 30 min. For the same molecule, in the data set with Stat3 phosphorylation [2] (Sum159PT xenograft-derived GFP+ cells, increasing doses of PL), the “pStat3 levels in the GFP+ cells” value is recorded as “decreased”. In the data set with GFP+ SUM159PT cells, the “mammosphere formation by GFP+ cells” value is given as “completely inhibited”. Moreover, in the data set with MEF/GFP-Stat3α cells, the spheroid colony formation result is reported as “completely abrogating”. The “increase of FAS (CD95) mRNA” value in the data set on Stat3-regulated genes [3] was “two fold”. In addition, the “increase of caspase 3 cleavage compared to earlier time points” value in the data set on cleaved caspase 3 is reported as ~ 12 fold. The “reduction of tumor weight” value in data set [4] is over 50%. For the same molecule, the “reduction of β-actin-normalized BcL-xL mRNA in tumors” value in the data set on Stat3-regulated genes [5] is ~ 50%. Also, the “reduction of β-actin-normalized Survivin mRNA in tumors” value with Stat3-regulated genes [5] is ~ 50%. The toxicity in mice result in the data set “Toxicity in mice” is recorded as “non-toxic”.
As to `O=C1C=CC(=O)c2c1ccc1c2ccc2ccccc21` [chrysene 1,4 quinone], the IC50 against GFP-Stat3α was found to be 10 µM.
